The list is not random: actives were taken first. Their share in the collection is about 4.7%.
MrgX1 PAM: positive allosteric modulators of MrgX1, primary screen, HEK293 cells, Fluo-4 calcium flux; actives 0.63% (n = 310,000); Mas-related G-protein coupled receptor member X1 (Homo sapiens), Q96LB2; B-score at 10 µM; FDSS; active compounds read high;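 active means plate-corrected calcium response at least 3 library SD above typical, normal starting fluorescence, not activating the receptor alone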;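 further: compound read alongside a low EC10 to EC30 dose of BAM8-22 agonist; peak minus trough fluorescence over baseline measured at the second addition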
Target sequence (Q96LB2 whole entry, looked up): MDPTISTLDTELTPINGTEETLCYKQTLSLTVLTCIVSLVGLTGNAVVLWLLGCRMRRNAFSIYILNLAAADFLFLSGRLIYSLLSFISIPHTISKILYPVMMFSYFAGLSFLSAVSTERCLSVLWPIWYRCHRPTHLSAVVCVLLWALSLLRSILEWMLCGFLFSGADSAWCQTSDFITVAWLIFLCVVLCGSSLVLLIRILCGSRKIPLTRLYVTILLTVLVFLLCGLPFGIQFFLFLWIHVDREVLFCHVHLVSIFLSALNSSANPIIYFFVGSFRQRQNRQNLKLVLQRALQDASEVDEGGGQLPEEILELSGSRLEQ
Cl transport mod: KCC2 cotransporter modulators, thallium flux, primary screen, cell-based, HEK293 KCC2, FluoZin-2 fluorescence, MLSMR. Solute carrier family 12 member 5 (Homo sapiens), Q9H2X9. KCC2 cells, thallium flux FluoZin-2 fluorescence. B-score of Tl+ flux slope (higher = more flux/activation; lower = inhibition) at 10 µM. actives 2.2% (n = 190,000). AID 1456, 2008;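 active means thallium flux slope and its plate-corrected score both differing from the plate sample mean at a set confidence after two filtering rounds, in either direction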;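 further: slope of fluorescence scaled to starting intensity during 10 to 20 s after thallium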
RGS4 inh: RGS4 inhibitors, primary screen, cell-based, HEK293 M3R inducible RGS4, calcium flux; Regulator of G-protein signaling 4 (Homo sapiens), P49798; Fluo-4 calcium flux; active compounds read high; triggered by carbachol at its EC20; B-score at 10 µM; actives 0.45% (n = 310,000); AID 463165, 2010;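 active means B-score, a plate-corrected calcium signal, over three deviations above library mean, with baseline fluorescence within five deviations of library mean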;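 further: RGS4 expression induced by doxycycline in cells with stable M3 receptor; B-score is computed from the integrated fluorescence ratio over baseline after carbachol; higher B-score means a larger calcium signal and so more RGS4 inhibition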
Target sequence (P49798 whole entry, looked up): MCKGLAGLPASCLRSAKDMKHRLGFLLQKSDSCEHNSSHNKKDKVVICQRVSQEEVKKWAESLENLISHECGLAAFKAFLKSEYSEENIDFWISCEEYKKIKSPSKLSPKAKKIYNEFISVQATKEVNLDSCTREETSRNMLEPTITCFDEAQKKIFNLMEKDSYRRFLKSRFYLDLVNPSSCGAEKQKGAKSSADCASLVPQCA
MrgX1 antagonist: antagonists of human MrgX1 receptor, primary screen, HEK293 cells, Fluo-4 calcium flux. Mas-related G-protein coupled receptor member X1 (Homo sapiens), Q96LB2. BAM8-22 antagonism; active compounds read low. B-score at 10 µM. actives 1.3% (n = 310,000). AID 588676, 2011;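 active means calcium-response B-score plate-corrected more than 3 library SD below zero, starting fluorescence within 5 deviations, no agonist response on first addition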;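 further: peak minus trough fluorescence over baseline after final BAM8-22 challenge near maximal dose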
MrgX1 agonist: agonists of human MrgX1 receptor, primary screen, HEK293 cells, Fluo-4 calcium flux; B-score at 10 µM; actives 0.44% (n = 310,000); Fluo-4 calcium fluorescence, agonist mode; active compounds read high;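 active means calcium response B-score plate-corrected fluorescence ratio at least 3 library SD, with starting fluorescence B-score inside 5 SD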
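Assay system: MrgX1-expressing HEK293 cells / Amount: fifteen thousand cells per well / Doses: test compound in the initial addition of three / Timing: cells plated overnight, dye loaded 0.5 h 37 °C, 0.5 h room temperature / Technique: kinetic calcium dye fluorescence, Fluo-4 NW / Control set: positive and negative controls per plate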
RGS4 act: RGS4 potentiators or activators, primary screen, cell-based, HEK293 M3R inducible RGS4, calcium flux. carbachol calcium flux Fluo4; active compounds read low. B-score at 10 µM. actives 0.92% (n = 310,000);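 active means B-score of the integrated calcium signal more than 4 SD below the library mean, with starting fluorescence not abnormally high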;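 further: negative B-score means reduced calcium response which marks RGS4 activation or potentiation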
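Detection: kinetic calcium fluorescence imaging with Fluo4-AM dye, 2 µM / Material: HEK293 cells with stable M3R and inducible RGS4 / Schedule: recording 10 s baseline at 1 Hz, 100 s post-agonist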
KCC2 secondary: KCC2 modulators in sodium-free buffer, confirmation, cell-based, HEK293 KCC2, thallium flux, secondary assay. shares compounds with Cl transport mod. FluoZin2 fluorescence; active compounds read high. normalised thallium flux (F/F0 slope) at 10 µM. actives 15% (n = 3,700). AID 1713, 2009;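 active means thallium flux slope above the same plate's solvent-only control mean plus 3 SD; inconclusive means the two replicate wells disagree; inactive means no significant difference from solvent-only control wells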
KCC2 bumet counter: thallium flux persisting under bumetanide in KCC2 cells, confirmation, counter-screen for KCC2 modulator project, cell-based, HEK293 KCC2, FluoZin2, secondary assay 3. shares compounds with Cl transport mod. HEK293-KCC2 + bumetanide/ouabain; active compounds read high. normalized thallium flux at 10 µM. actives 49% (n = 3,700). AID 1714, 2009;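 active means thallium entry rate above the same plate's blocked-transporter control wells by more than 3 SD; inconclusive means the two repeat wells disagree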;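 further: raw slope of fluorescence over initial fluorescence between 10 and 20 s after thallium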
KCC2 sec2: KCC2 modulators without ouabain present, confirmation, cell-based, HEK293 KCC2, thallium flux, FluoZin2, secondary assay 2 | thallium flux FluoZin2 fluorescence; actives lie on both sides; F/F0 rise rate, 10–20 s post-thallium | normalized thallium flux at 10 µM | AID 1715, 2009 | shares compounds with Cl transport mod | actives 23% (n = 3,700);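 active means thallium flux slope more than 3 SD above or below the plate's solvent-only control mean, mostly below; inconclusive means the two repeat wells disagreed; inactive means no significant shift from solvent-only controls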
HEK counter1: thallium flux modulation in parental HEK cells, confirmation, counter-screen for KCC2 modulator project, cell-based, counterscreen 1; shares compounds with Cl transport mod; thallium flux rate (normalised fluorescence) at 10 µM; HEK293 parental cells, thallium flux FluoZin2, ouabain; baseline-ratio fluorescence slope, 10–20 s after thallium; actives 46% (n = 3,700);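 active means thallium flux rate significantly above the same plate's solvent-only control wells, beyond their mean plus 3 SD; inconclusive means the two replicate wells gave conflicting results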
KCC2 retest ouab: KCC2 inhibitors and activators, ouabain retest, confirmation, HEK-KCC2 cells | shares compounds with Cl transport mod | HEK293-KCC2, thallium flux FluoZin2 fluorescence; bidirectional: low = inhibitor, high = activator | raw Tl+ flux slope (below DMSO = inhibition, above = activation) at 10 µM | actives 48% (n = 3,700) | AID 1717, 2009;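 active means thallium flux slope beyond 3 SD from same-plate DMSO control mean in most replicates, usually higher, sometimes lower; inconclusive means repeat tests gave conflicting results; inactive means no significant difference from controls in most replicates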;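 further: slope of initial-normalized fluorescence between seconds 10 and 20 after thallium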
HEK counter2: native HEK Tl+ uptake effects, second counter-screen – HEK cells, counterscreen 2, counter-screen for KCC2 modulator project, confirmation; shares compounds with Cl transport mod; HEK293 parental, thallium flux FluoZin-2 fluorescence slope; thallium flux slope at 10 µM; actives 33% (n = 3,700);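 active means thallium flux slope above the same plate's solvent-control mean plus 3 SD in both duplicate wells; inconclusive means duplicate wells that disagreed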;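 further: run without ouabain in cells lacking the KCC2 cotransporter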
Each line names hits and unclear results; the compound was inactive in the other large screens (follow-up assays come after a bar, where shown).

Cc1cc(-c2nc3ncccc3o2)ccc1NC(=S)NC(=O)c1ccco1	Cl transport mod 10.3 | KCC2 secondary 0.0129 | KCC2 bumet counter 0.0403 | KCC2 sec2 inactive | HEK counter1 0.0346 | KCC2 retest ouab 0.0351 | HEK counter2 0.0164
Nc1ccc(C(=O)N2CCN(S(=O)(=O)c3ccc4c(c3)OCCO4)CC2)cc1[N+](=O)[O-]	none (no result: Cl transport mod)
COC(=O)c1c(N2C(=O)Nc3ccccc3N2O)sc2c1CCCC2	none
CCCc1nc2ccc(NC(=O)c3ccco3)cc2c(=O)n1Cc1ccccc1Cl	none
CCOC(=O)c1cc(-c2ccc(Cl)cc2)nc2onc(C)c12	none (no result: Cl transport mod) | KCC2 secondary inactive | KCC2 bumet counter inactive | KCC2 sec2 inactive | HEK counter1 inactive | KCC2 retest ouab inactive | HEK counter2 inactive
O=C(NC(=S)N1CCN(C/C=C/c2ccccc2)CC1)c1ccc(F)cc1	Cl transport mod 151 | KCC2 secondary 0.0099 | KCC2 bumet counter 0.13 | KCC2 sec2 0.11 | HEK counter1 0.11 | KCC2 retest ouab 0.12 | HEK counter2 0.11
CCNC(=O)CSc1nc(-c2ccc(F)cc2)cs1	none
COc1cc(-c2nnc(CSc3nnc(Nc4ccc(C(C)C)cc4)s3)o2)cc(OC)c1OC	Cl transport mod -4 | KCC2 secondary inactive | KCC2 bumet counter inactive | KCC2 sec2 0.025 | HEK counter1 inactive | KCC2 retest ouab 0.016 | HEK counter2 inactive
CNC(=O)C(=O)Nc1nc(C23CC4CC(CC(C4)C2)C3)cs1	Cl transport mod 3.9 | KCC2 secondary inactive | KCC2 bumet counter 0.012 | KCC2 sec2 inactive | HEK counter1 0.013 | KCC2 retest ouab inconclusive | HEK counter2 0.013
Cc1ccc(-n2c(-c3cccc(C)c3)n[nH]c2=S)cc1	Cl transport mod 5.85 | KCC2 secondary inactive | KCC2 bumet counter 0.0203 | KCC2 sec2 inactive | HEK counter1 0.0142 | KCC2 retest ouab 0.021 | HEK counter2 0.0166
COc1ccc(OCC(NS(=O)(=O)c2ccc(-n3cnnn3)cc2)C(C)C)cc1 (configuration not stated)	none (no result: Cl transport mod)
CCn1c(-c2csc(C(C)C)c2)n[nH]c1=S	none
COc1ccc(N(C(C)C(=O)N2CCC(Cc3ccccc3)CC2)S(C)(=O)=O)cc1 (configuration not stated)	Cl transport mod -3.6 | KCC2 secondary inconclusive | KCC2 bumet counter inactive | KCC2 sec2 inactive | HEK counter1 inactive | KCC2 retest ouab 0.015 | HEK counter2 inactive
O=C(CCN1N=C(c2ccccc2)CCC1=O)NCCCN1CCOCC1	none (no result: Cl transport mod)
CC(=O)N1CCN(c2ccccc2NC(=O)c2ccco2)CC1	none (no result: Cl transport mod)
COc1cc(/C=C(\C#N)C(=O)NCCc2ccccc2)cc(OC)c1O	MrgX1 PAM 7.3, Cl transport mod -6.2 | KCC2 secondary inactive | KCC2 bumet counter 4e-05 | KCC2 sec2 0.02 | HEK counter1 0.0044 | KCC2 retest ouab 0.0091 | HEK counter2 inconclusive
Cc1cc(NC(=O)COc2ccc(C(C)(C)C)cc2)no1	none (no result: MrgX1 PAM, Cl transport mod, MrgX1 antagonist, MrgX1 agonist)
COC(=O)c1c(NC(=O)CS(=O)(=O)c2ccccc2)sc(C)c1C	none (no result: Cl transport mod)
c1ccc(CSc2nnc(NC3=NCCCCC3)s2)cc1	none (no result: Cl transport mod) | KCC2 secondary inactive | KCC2 bumet counter inactive | KCC2 sec2 inactive | HEK counter1 inactive | KCC2 retest ouab 0.034 | HEK counter2 inactive
O=C(OCC(=O)N1CCN(C(=O)c2ccco2)CC1)c1sc2ccccc2c1Cl	Cl transport mod -4 | KCC2 secondary inactive | KCC2 bumet counter inconclusive | KCC2 sec2 inconclusive | HEK counter1 inactive | KCC2 retest ouab inactive | HEK counter2 inactive
COc1cc(C(=O)NCCC(c2ccccc2)c2ccccc2)cc(OC)c1OC	none (no result: Cl transport mod)
CCn1nnnc1SCC(=O)c1cccc(OC)c1	none
CCOc1ccc(NC(=O)c2ccccc2OC)cc1	Cl transport mod -4.7 | KCC2 secondary inactive | KCC2 bumet counter inactive | KCC2 sec2 inactive | HEK counter1 inactive | KCC2 retest ouab inactive | HEK counter2 inactive
CC(=O)c1cccc(NC(=S)N2CCN(S(=O)(=O)c3ccccc3)CC2)c1	none (no result: Cl transport mod)
O=C(NCc1ccc(F)cc1)C(=O)Nc1nc(C23CC4CC(CC(C4)C2)C3)cs1	Cl transport mod 8.9 | KCC2 secondary inactive | KCC2 bumet counter 0.038 | KCC2 sec2 inactive | HEK counter1 0.021 | KCC2 retest ouab 0.034 | HEK counter2 0.018
COc1ccc(S(=O)(=O)N[C@@H](CSCc2ccccc2)C(=O)O)cc1	none (no result: Cl transport mod)
